This is an account of results in paper PMC9017786 (Peptide science (Hoboken, N.J.), 2020).

A short description of the data set: Transmission electron microscopy of the peptide assemblies. The data set is classed as physicochemical. Conditions: TEM; after ALP 1 U/mL, 1.0 wt% in PBS buffer pH 7.4, 24 hours, 37 °C. The method in brief:
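Phosphopeptide (1.0 wt% total, pH 7.4 PBS) was dephosphorylated with alkaline phosphatase (1 U/mL) for 24 h at 37 °C. Samples went onto 400 mesh copper grids coated with continuous carbon film (~35 nm), were stained with uranyl acetate and air-dried, then imaged by TEM. Nanofiber width was measured from the images.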

For the substance Nap-wwy [compound 1], the “Diameter (width) of the nanofibers” value is given as 7 ± 2 nm.
